Results collected from several papers.
Compare with care: the assays were run in different laboratories.
Target: Wee1-like protein kinase 2 (WEE2, Homo sapiens, UniProt P0C1S8)

Structure (SMILES) | test | setting | remaining binding [%]
Cn1cc(Cl)c2c(Oc3c(F)cc(Nc4cc(Cl)nc(N)n4)cc3F)ccnc21 | cell-free assay, competition with immobilised ligand | 0.1 µM | 93
O=C(Nc1c[nH]nc1C(=O)NC1CCNCC1)c1cc(F)cc(F)c1 | binding, competition with immobilised ligand | 1 µM | 100
O=C(NCCCN1CCOCC1)c1ccc(Nc2nccc(-c3cc4ccccc4s3)n2)cc1 | binding, competition with immobilised ligand | 1 µM | 86
Nc1ncc2c(n1)-c1c([nH]c3ccc(C#CC4CC4)cc13)CCCC2 | binding, competition with immobilised ligand | 1 µM | 98
CCc1ccccc1C(=O)Nc1n[nH]c2c(C)c(F)c(C3C(C#N)=C(C)N(C)C(C)=C3C#N)cc12 | cell-free assay, competition with immobilised ligand | 1 µM | 82
COc1ncc2cc3ccccc3nc2c1C#N | cell-free assay, competition with immobilised ligand | 5 µM | 100
c1cnn2ncc(-c3ccnc(N4CCC45COC5)n3)c2c1 | binding | 1 µM | 76
C=CC(=O)N1CCC(C(=O)NCC(=O)N2CCN(c3nc(-c4cnc(N)nc4C(F)F)nc(N4CCOCC4)n3)CC2)CC1 | binding, competition with immobilised ligand | 1 µM | 100
COc1cnc(Nc2cccc(S(N)(=O)=O)c2)nc1N1CCN(c2ccccc2)CC1 | binding, competition with immobilised ligand | 1 µM | 96
O=C(Nc1cnc(Oc2ccc(F)cc2)nc1)N1CCc2ncccc2[C@@H]1c1ccc(F)cc1 | cell-free assay, competition with immobilised ligand | 1 µM | 95
O=C(c1ccc(Nc2nccc(-c3cc4ccccc4s3)n2)cc1)N1CCC(N2CCCC2)CC1 | binding, competition with immobilised ligand | 1 µM | 65
N[C@@H]1CCN(c2nccc(-c3cnn4ncccc34)n2)C1 | binding | 1 µM | 100
O=C(NCc1ncc(C(F)(F)F)cc1Cl)c1ccc2c(c1)C1(CCS(=O)(=O)CC1)[C@H](C1CC1)N2S(=O)(=O)c1ccc(F)cc1 | cell-free assay, competition with immobilised ligand | 1 µM | 100
CN(c1nccc(-c2cnn3ncccc23)n1)C1CC1 | binding | 1 µM | 100
C[C@@H](c1ccc(-n2cnc3c(N)ncnc32)cc1)N1CCc2nn(C)c(Cc3ccccc3)c2C1=O | binding, competition with immobilised ligand | 0.1 µM | 92
C[C@@H]1CCN(c2nccc(-c3cnn4ncccc34)n2)C1 | binding | 1 µM | 87
O=C(NCCCN1CCOCC1)c1ccc(Nc2ncc(Cl)c(-c3ccc(Cl)s3)n2)cc1 | binding, competition with immobilised ligand | 1 µM | 19
CCCCN(CCCC)C(=O)CN1C[C@@H](c2cc(OC)c3c(c2)OCO3)[C@H](C(=O)O)[C@H]1CC(C)(C)CCC | cell-free assay, competition with immobilised ligand | 1 µM | 89.1
CN(C)c1ncc(F)c(-c2cnn3ncccc23)n1 | binding | 1 µM | 98
Cc1cc(-n2nc(Cc3cc(F)cc(C(F)(F)F)c3)nc2C)ccc1C(N)=O | cell-free assay, competition with immobilised ligand | 1 µM | 100
CC1CCCN1c1nccc(-c2cnn3ncccc23)n1 (stereo not drawn) | binding | 1 µM | 100
